Measured values taken from ChEMBL document CHEMBL3124817, “Design and synthesis of thiazole derivatives as potent FabH inhibitors with antibacterial activity” (Eur J Med Chem, 2014).
Values after ≈ are worked out from the molar mass of the structure shown.

How the values were obtained:
[1] = Cytotoxicity against human macrophages after 24 hrs by MTT assay; format: cell-based, Macrophage
Outline: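 Human macrophages in DMEM with 10% FBS and antimycotic, 1.8×10^4 cells/well. Compounds at 160, 40, 10, 2.5, 0.25 μg/mL in 10% DMSO, 24 h at 37 °C under 5% CO₂. Then MTT for 4 h, formazan dissolved in DMSO, absorbance difference 570/630 nm as viability. CC50 by curve fitting; untreated cells as negative control.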

[2] = Inhibition of Escherichia coli N-terminal His-tagged FabH expressed in Escherichia coli BL21(DE3) using holo-acyl carrier protein as substrate preincubated for 1 min followed by acetyl-CoA addition measured after 25 mins by liquid scintillation counting analysis
Outline: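 His-tagged FabH purified by Ni–NTA. Reaction: 1 nM FabH, […], 20 mM sodium phosphate pH 7.0, 0.5 mM DTT, 0.25 mM MgCl₂, 1 min preincubation. Started with 25 μM acetyl-CoA plus 0.75 μCi [³H]acetyl-CoA for 25 min. Stopped with cold TCA, protein pellet counted by liquid scintillation. Inhibitors from DMSO stock, final DMSO ≤2%; IC50 determined.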

Escherichia coli = assay: Antibacterial activity against Escherichia coli ATCC 35218 after 24 hrs by MTT assay; format: functional; conditions: ATCC 35218, 24 h
Outline: (§1)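 Broth microdilution in sterile liquid MH medium; compounds from 1 mg/mL DMSO stock, serially diluted. Inoculum about 10^5 cfu/mL, 37 °C for 24 h. MIC read visually, then MTT (2 mg/mL in PBS pH 7.4) added for 4–5 h at room temperature. Dye extracted with acidified isopropanol for 12 h, OD at 550 nm.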

Pseudomonas aeruginosa = assay: Antibacterial activity against Pseudomonas aeruginosa ATCC 13525 after 24 hrs by MTT assay; format: functional; conditions: ATCC 13525, 24 h; outline: as §1
Bacillus spizizenii = assay: Antibacterial activity against Bacillus subtilis ATCC 6633 after 24 hrs by MTT assay; format: functional; conditions: ATCC 6633, 24 h; outline: as §1
Staphylococcus aureus = assay: Antibacterial activity against Staphylococcus aureus ATCC 6538 after 24 hrs by MTT assay; format: functional; conditions: ATCC 6538, 24 h; outline: as §1

IC50 [2] | pIC50 [2] | MIC (Escherichia coli) | MIC (Pseudomonas aeruginosa) | MIC (Bacillus spizizenii) | MIC (Staphylococcus aureus) | Compound | CC50 at 24 h [1]
6.6 µM | 5.25 | 12.5 µg/mL (≈ 31 µM) | 3.13 µg/mL (≈ 7.76 µM) | 6.25 µg/mL (≈ 15.5 µM) | 3.13 µg/mL (≈ 7.76 µM) | COc1cccc(CC(=O)Nc2nc(-c3ccc(Br)cc3)cs2)c1 | 192 µM
12.3 µM | 4.91 | – | – | – | – | O=C(Cc1cccc(Cl)c1)Nc1nc(-c2ccccc2)cs1 | 264 µM
26.9 µM | 4.57 | – | – | – | – | O=C(Cc1cccc(Br)c1)Nc1nc(-c2ccccc2)cs1 | 257 µM
– | – | – | 25 µg/mL (≈ 77.1 µM) | – | – | COc1cccc(CC(=O)Nc2nc(-c3ccccc3)cs2)c1 | –
38.4 µM | 4.42 | – | – | – | – | O=C(Cc1ccc(F)cc1)Nc1nc(-c2ccccc2)cs1 | 318 µM
41.8 µM | 4.38 | – | – | – | – | O=C(Cc1ccc(Cl)cc1)Nc1nc(-c2ccccc2)cs1 | 357 µM
– | – | 50 µg/mL (≈ 148 µM) | 50 µg/mL (≈ 148 µM) | > 100 µg/mL | > 100 µg/mL | CCOc1cccc(CC(=O)Nc2nc(-c3ccccc3)cs2)c1 | –
> 100 µM | – | – | – | – | – | O=C(Nc1nc(-c2ccccc2)cs1)c1ccccc1 | –
4.9 µM | – | – | – | – | – | CC1(C)S[C@@H]2[C@H](NC(=O)Cc3ccccc3)C(=O)N2[C@H]1C(=O)O [PENICILLIN G] | 229 µM

Further lines, the compound ahead of its results:

Compound | IC50 [2] | pIC50 [2] | MIC (Escherichia coli) | MIC (Pseudomonas aeruginosa) | MIC (Bacillus spizizenii) | MIC (Staphylococcus aureus) | CC50 at 24 h [1]
O=C(Cc1ccc(Cl)cc1)Nc1nc(-c2ccc(Br)cc2)cs1 | 34.7 µM | 4.46 | – | – | – | – | 286 µM
O=C(Cc1ccc(Br)cc1)Nc1nc(-c2ccc(Br)cc2)cs1 | 48.1 µM | 4.32 | – | – | – | – | 315 µM
O=C(Cc1cccc(Cl)c1)Nc1nc(-c2ccc(Br)cc2)cs1 | 9.3 µM | 5.27 | 6.25 µg/mL (≈ 15.3 µM) | 12.5 µg/mL (≈ 30.7 µM) | – | – | 194 µM
O=C(Cc1cccc(Br)c1)Nc1nc(-c2ccc(Br)cc2)cs1 | 5.8 µM | 5.01 | 1.56 µg/mL (≈ 3.45 µM) | 3.13 µg/mL (≈ 6.92 µM) | 1.56 µg/mL (≈ 3.45 µM) | – | 220 µM
O=C(Nc1nc(-c2ccc(Br)cc2)cs1)c1ccccc1 | > 100 µM | – | – | – | – | – | –
O=C(Cc1ccc(F)cc1)Nc1nc(-c2ccc(Br)cc2)cs1 | 29.3 µM | 4.53 | – | – | – | – | 264 µM
CCOc1cccc(CC(=O)Nc2nc(-c3ccc(Br)cc3)cs2)c1 | – | – | 50 µg/mL (≈ 120 µM) | 25 µg/mL (≈ 59.9 µM) | 50 µg/mL (≈ 120 µM) | > 100 µg/mL | –
